The source made the active and inactive calls. No cut-off for these calls is given here.
Columns and labels:
[1] = target: T1, Glutathione S-transferase P (Homo sapiens, UniProt P09211); assay: Inactivation of recombinant human Glutathione S-transferase P
In short: (§1)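 Recombinant human GSTP1-1 (E. coli-expressed, glutathione-agarose purified), 0.1 mg/mL, preincubated with haloenol lactone (0.17 mM, added in ethanol; vehicle control) in phosphate buffer pH 7.4 at 30 °C. Aliquots taken at 0, 2, 5, 12 min. Residual activity read by Habig assay: 1.0 mM GSH + 1.0 mM CDNB, 0.1 M phosphate pH 6.5, A340, corrected for nonenzymatic rate; kobs from time course.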
Target sequence in this assay (P09211 2-210 limits assumed): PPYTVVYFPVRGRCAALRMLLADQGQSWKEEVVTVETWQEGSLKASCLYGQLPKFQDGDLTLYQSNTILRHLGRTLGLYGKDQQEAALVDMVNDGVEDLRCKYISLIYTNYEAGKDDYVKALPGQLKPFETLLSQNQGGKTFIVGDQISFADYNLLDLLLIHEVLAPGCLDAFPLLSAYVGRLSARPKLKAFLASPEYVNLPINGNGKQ

[2] = target: T1, Glutathione S-transferase P; assay: (§2) Inhibitory activity for human glutathione S-transferase-pi isozyme was determined; in short: as §1
Target sequence in this assay (P09211 whole entry): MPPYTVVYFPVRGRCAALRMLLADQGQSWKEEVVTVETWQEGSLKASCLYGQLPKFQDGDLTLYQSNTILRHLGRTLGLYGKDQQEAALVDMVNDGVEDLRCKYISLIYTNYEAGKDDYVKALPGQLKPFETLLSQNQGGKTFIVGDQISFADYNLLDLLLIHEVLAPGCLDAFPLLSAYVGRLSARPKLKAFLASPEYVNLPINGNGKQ

[3] = target: T1, Glutathione S-transferase P; assay: as §2; in short: as §1; remark: listed apart in the source
Target sequence in this assay (P09211 2-210 limits assumed): as the sequence (P09211 2-210 limits assumed) above

[4] = target: T1, Glutathione S-transferase P; assay: (§3) Inhibitory activity for human Glutathione S-transferase P was determined; in short: as §1
Target sequence in this assay (P09211 whole entry): as the sequence (P09211 whole entry) above

[5] = target: T1, Glutathione S-transferase P; assay: as §3; in short: as §1; remark: listed apart in the source
Target sequence in this assay (P09211 2-210 limits assumed): as the sequence (P09211 2-210 limits assumed) above

**Q.** Which K obs [1] does the source give for O=C1O/C(=C/Br)CC1Cc1ccc2ccccc2c1 (stereo not given) here?
**A.** 0.0499

**Q.** O=C1O/C(=C/Br)CC1CC1CCCCC1 (stereo not given) was tested. Which K obs [1] did it give?
**A.** 0.0438

**Q.** Which K obs [1] does the source give for COc1ccc(/C=C/CC2C/C(=C\Br)OC2=O)cc1 (stereo not given) here?
**A.** inactive

**Q.** O=C1O/C(=C/I)CC1C/C=C/c1ccccc1 (stereo not given) was tested. Which K obs [1] did it give?
**A.** 0.0421

**Q.** With O=C1O/C(=C/Br)CC1c1ccccc1 (stereo not given) as the molecule, how does the K obs [1] read?
**A.** 0.15

**Q.** And the Ki [2]?
**A.** 124 µM

**Q.** And the Kina [3]?
**A.** 0.097 min⁻¹

**Q.** With CCCCCCCCC1C/C(=C\Br)OC1=O (stereo not given) as the molecule, how does the K obs [1] read?
**A.** 0.0382

**Q.** CCCCCCC1C/C(=C\Br)OC1=O (stereo not given) was tested. Which K obs [1] did it give?
**A.** 0.0847

**Q.** For O=C1O/C(=C/Br)CC1CCCCc1ccccc1 (stereo not given), which K obs [1] is on record?
**A.** 0.0366

**Q.** Which K obs [1] does the source give for O=C1O/C(=C/Br)CC1CCc1ccccc1 (stereo not given) here?
**A.** 0.0632

**Q.** With O=C1O/C(=C/Br)CC1C/C=C/c1ccc(C(F)(F)F)cc1 (stereo not given) as the molecule, how does the K obs [1] read?
**A.** 0.0364

**Q.** For CCCCCCCC1C/C(=C\Br)OC1=O (stereo not given), which K obs [1] is on record?
**A.** 0.0608

**Q.** For CCCCCCCCCC1C/C(=C\Br)OC1=O (stereo not given), which K obs [1] is on record?
**A.** 0.0359

**Q.** Which K obs [1] does the source give for O=C1O/C(=C/Br)CC1CCCc1ccccc1 (stereo not given) here?
**A.** 0.0439

**Q.** C/C(Br)=C1/CC(C/C=C/c2ccccc2)C(=O)O1 (stereo not given) was tested. Which K obs [1] did it give?
**A.** 0.0322

**Q.** O=C1O/C(=C/Br)CC1Cc1ccccc1 (stereo not given) was tested. Which K obs [1] did it give?
**A.** 0.101

**Q.** With O=C1O/C(=C/Br)CC1C/C=C/c1ccccc1 (stereo not given) as the molecule, how does the K obs [1] read?
**A.** 0.0604

**Q.** What about the Ki [4] of the same molecule?
**A.** 6.1 µM

**Q.** What about the Kina [5] of the same molecule?
**A.** 0.025 min⁻¹
